Assay results published in the M2OR odorant receptor database.

Target: T1, OR8D1 (Homo sapiens) (UniProt Q8WZ84)
T1 sequence (whole entry): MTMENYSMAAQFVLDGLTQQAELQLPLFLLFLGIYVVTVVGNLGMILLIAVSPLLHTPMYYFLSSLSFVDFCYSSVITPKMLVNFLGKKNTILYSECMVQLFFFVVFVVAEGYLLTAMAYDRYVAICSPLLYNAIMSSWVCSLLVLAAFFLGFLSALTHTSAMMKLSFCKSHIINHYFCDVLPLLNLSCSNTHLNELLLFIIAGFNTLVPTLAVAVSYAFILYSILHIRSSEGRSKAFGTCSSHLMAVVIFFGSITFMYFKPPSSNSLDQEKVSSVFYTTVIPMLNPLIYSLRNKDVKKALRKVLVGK
Settings: stereoisomer not certain
How it was run: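 Assay methods differ from source to source, frequently being transient luciferase assays in mammalian cell lines. For each receptor–molecule pair, the label responsive (active) applies when the original authors judged the measured signal statistically different from baseline, and non-responsive (inactive) applies otherwise.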

Odorant receptor agonist call, inactive:
CCC(C)CO (configuration not stated), C=Cc1ccc(O)cc1, COc1ccc(C)cc1O, C=C1CCC2CC1C2(C)C (configuration not stated), CCCCC=CC=CC=O, C=CCSC, CCCCCCC1CCC(=O)O1 (configuration not stated), CSCSC, CCCC1CCCC(=O)O1 (configuration not stated), CCC(=O)C(C)=O, CCC(=O)O, CCCC(=O)C(C)CC (configuration not stated), C=Cc1ccc(O)c(OC)c1, CCCCCCCCCO, CCCC(O)CC(=O)OCC (configuration not stated), C=CC(=O)CCCCC, CSSSC, CCC=CCCC=CCO, C=CC(O)CCCCC (configuration not stated), SCc1cccs1, Cc1cccc(C)c1O, CCCCCc1ccccn1, CCCc1ccc(O)c(OC)c1, CCCCC(=O)OCC, CCCC(=O)OC, CCCCCC=CC=CC=O, CCCCCCOC(C)=O, CCc1ncc(C)nc1CC, CCC=CCC=O, CCCCCCCCCC(=O)OCC, CCCC=CC=O, CCCCCCCC1CCCC(=O)O1 (configuration not stated), Cc1cccc(O)c1, CCCCCC=CCCC=O, Cc1occc(=O)c1O, CCCC(=O)OCC, CCCCCCCCC=CC=O
